A short description of assay [1]: Binding affinity to Ebola virus glycoprotein assessed as dissociation constant incubated for 20 to 30 mins by microscale thermophoresis. On the set-up: species or system Ebolavirus. In outline: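 EBOV glycoprotein amine-labelled with RED-NHS dye, 2.5 nM final in 10 mM MES pH 5.0, 150 mM NaCl, 170 mM sodium malonate pH 5.2, plus 0.05% Tween 20 and 10 mM BME. 16-point 2-fold series from 250 μM to 7.629 nM, 2.5% DMSO final. Incubated 20–30 min. MST run at 20% excitation, high power, 23.0 °C, in quadruplicate. Kd from mass-action fit of Fnorm, with aggregated or outlier traces removed.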

For a further assay, the system named is Ebolavirus. The experiment in a line: Antiviral activity against Ebolavirus infected in human HeLa cells assessed as reduction in viral replication incubated for 48 hrs by luminescence based assay. Format: functional, organism-based. To be noted: Orthoebolavirus.

What is called Kd is the constant that tells how readily two partners part at equilibrium. In general, IC50 refers to the point on the concentration scale where inhibition reaches its midpoint.

`CCN(CC)CCCC(C)Nc1c2ccc(Cl)cc2nc2ccc(OC)cc12` (centres undefined) [QUINACRINE]: the Kd in assay [1] (read-out: Kd) came to 7.55 µM. Further, the IC50 with Ebolavirus is 1.05 to 1.48 µM.
On to `NC(=O)c1nc(F)cnc1O` [FAVIPIRAVIR], for which the Kd entry in assay [1] is “Not Active”.
Consider `C[C@H]1[C@H](OC(=O)CCC(=O)O)O[C@@H]2O[C@@]3(C)CC[C@H]4[C@H](C)CC[C@@H]1[C@@]24OO3` [ARTESUNATE], for which the Kd entry in assay [1] was “Not Active”.
Take `COc1ccc2nc3cc(Cl)ccc3c(Nc3cc(CN4CCCC4)c(O)c(CN4CCCC4)c3)c2n1` [PYRONARIDINE]: in assay [1] (read-out: Kd), the Kd is 7.34 µM. Besides, in the assay with Ebolavirus, the IC50 fell in the range of 0.82 to 1.3 µM.
On to `CCN(CC)CCOc1ccc2c(c1)C(=O)c1cc(OCCN(CC)CC)ccc1-2` [TILORONE], for which, in assay [1] (read-out: Kd), the Kd came to 0.731 µM. The IC50 in the assay on Ebolavirus was 1.14 to 1.48 µM.
`CN(C)CCOc1ccc(/C(=C(/CCCl)c2ccccc2)c2ccccc2)cc1` [TOREMIFENE]: the Kd in assay [1] (read-out: Kd) worked out at 24.8 µM.

The record behind these values is ChEMBL document CHEMBL4619819, “Toward the Target: Tilorone, Quinacrine, and Pyronaridine Bind to Ebola Virus Glycoprotein” (ACS Med Chem Lett, 2020).
